MT1-MMP act inh: MT1-MMP (human) activation inhibition. P50281. HT1080 RFP-PRO-GFP cells, GFP/RFP ratio fluorescence, overnight; percent of plate control window, DMSO zero. GFP/RFP ratio change, % at 20 µM. 0.061% of 360,000 active;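 active means GFP/RFP ratio change of at least 30% with cell ATP level not reduced by more than half and red fluorescence within 50% of control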
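Test system: HT1080 RFP-PRO-GFP cells; Benchmarks: DMSO and RFP-L50D-GFP cell wells; Timing: cells overnight before dosing, compound overnight, 37 °C, 5% CO2; Compound: one 20 µM compound dose with 1% DMSO; Read-out: GFP/RFP fluorescence ratio.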
DAGLB inhibitor: diacylglycerol lipase beta (human) inhibition; Q8NCG7; HEK293T DAGLB membrane lysate, EnzChek fluorogenic substrate; inhibition, % at 5.17 µM; 0.059% of 340,000 active; AID 504411; in the data active means inhibition above about 34%;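 further: 0% = enzyme with vehicle and 100% = wells lacking enzyme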
Target sequence (Q8NCG7 whole entry, looked up): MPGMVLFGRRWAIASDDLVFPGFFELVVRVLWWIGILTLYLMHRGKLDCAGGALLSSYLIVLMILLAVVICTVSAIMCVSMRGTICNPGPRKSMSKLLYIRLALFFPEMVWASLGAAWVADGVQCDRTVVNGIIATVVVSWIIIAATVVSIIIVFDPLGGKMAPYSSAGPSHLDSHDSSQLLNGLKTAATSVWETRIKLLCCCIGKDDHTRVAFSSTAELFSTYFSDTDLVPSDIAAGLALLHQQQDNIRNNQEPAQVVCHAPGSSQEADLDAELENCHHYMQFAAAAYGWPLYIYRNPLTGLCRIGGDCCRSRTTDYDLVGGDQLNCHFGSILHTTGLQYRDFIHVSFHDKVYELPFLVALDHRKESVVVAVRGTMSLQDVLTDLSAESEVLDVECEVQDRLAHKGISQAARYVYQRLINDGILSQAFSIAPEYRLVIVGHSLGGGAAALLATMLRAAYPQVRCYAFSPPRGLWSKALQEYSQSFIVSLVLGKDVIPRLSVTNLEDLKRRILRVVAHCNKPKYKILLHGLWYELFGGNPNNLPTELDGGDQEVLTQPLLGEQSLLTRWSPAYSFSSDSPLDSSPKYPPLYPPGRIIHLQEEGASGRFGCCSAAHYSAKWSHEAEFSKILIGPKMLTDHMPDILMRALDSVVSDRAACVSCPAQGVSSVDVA
beta cell repl: induces beta-cell replication in MIN6 cells; 0.29% of 330,000 active; proliferation, % at 10 µM; MIN6 cells proliferation, ATPlite luminescence, 48 h; cells starved in 0.2% serum; 100% = growth in 10% serum;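 active means compounds whose signal lies at least 3.5 SD above the mean of all wells on their plate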;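 further: 0% = DMSO-treated cells in low-serum medium and 100% = 10% serum control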
MsrA inh: bovine MsrA inhibition | AID 651718 | purified bovine MsrA, absorbance read-out | 0.75% of 360,000 active | inhibition, % at 15.5 µM; in the data active means inhibition above about 4.5%;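 further: 0% = vehicle wells with enzyme and 100% = reference inhibitor wells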
SKN-1 block: blocks SKN-1 activity in C. elegans; C. elegans VP596 Pgst-4::GFP/RFP ratio, acrylamide-induced, 24 h; inhibition, % at 21.8 µM; 0.49% of 360,000 active; AID 624304;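 active means interference check ratio from 0.5 to 1.5 plus GFP to RFP signal ratio inhibition reaching or exceeding a fixed threshold, cut at about 30% in these data, passing the limit was not always enough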
MsrA act: activators of bovine methionine sulfoxide reductase A. activation, % at 10.6 µM. 0.3% of 360,000 active. purified bovine MsrA, absorbance read-out; in the data active means activation above about 7.5%;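 further: 0% = vehicle and 100% = reference activator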
MsrA act confirm: confirmation of bovine methionine sulfoxide reductase A activators | purified bovine MsrA, absorbance read-out | AID 602270 | shares compounds with MsrA act | activation, % at 10.6 µM | 12% of 1,000 active; in the data active means activation above about 4%;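 further: enzyme coupled to thioredoxin and thioredoxin reductase with NADPH; 0% = vehicle wells and 100% = reference activator wells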
Active calls of the source: *; / = no result shown. The list is not random: actives were taken first. Their share in the collection is about 1.8%.

SMILES	MT1-MMP act inh	DAGLB inhibitor	beta cell repl	MsrA inh	SKN-1 block	MsrA act	MsrA act confirm
COc1ccc(/C=C/C(=O)N2CCN(c3ccccc3)CC2)cc1S(=O)(=O)N1CCOCC1	-4	1	-4	2	-12	8.8*	2
Cc1c(NC(=O)CN2CCN(c3ccccc3)CC2)c(=O)n(-c2ccccc2)n1C	2	-5	-3	-1	-12	-1	/
CC1CCN(CCCNC(=O)c2ccc3c(=O)n(Cc4ccc(Cl)cc4)c(=S)[nH]c3c2)CC1	-2	3	-6	2	9	8.2*	-3
CN(C)S(=O)(=O)c1ccc(NC(=O)C2CC(=O)N(Cc3ccccc3Cl)C2)cc1 (stereo not drawn)	-1	2	-1	1	7	4	/
O=C(CCOc1ccccc1F)N1CCN(c2ccccc2O)CC1	1	0	-1	0	0	-1	/
Cc1cc(C)cc(C(=O)N(c2ccccn2)C(C)c2ccco2)c1 (stereo not drawn)	5	-4	0	1	-22	-3	/
O=C1C=C(c2c(O)ccc3ccccc23)c2ccccc2C1=O	-5	0	/	-1	12	21*	12*
COCc1cc(N2CCNC[C@H]2C)ccc1N1CCN(Cc2ccccc2)[C@H](C)C1	/	/	/	-1	/	/	/
Cc1cccc(NCc2ccccc2O)c1C	-1	-3	-1	0	7	15*	-1
CN(C)c1ccc(/C=N/NC(=O)c2ccc(Cl)cc2)cc1	0	1	1	3	8	-8	/
O=C(COC(=O)c1ccc([N+](=O)[O-])s1)c1ccc[nH]1	-2	2	-6	1	23	27*	9.5*
COc1ccc(-c2cn3ccccc3n2)cc1[N+](=O)[O-]	/	-2	-5	2	-1	-15	/
CCS(=O)(=O)Nc1cccc(-c2cn3c(n2)SCC3)c1	1	0	-2	-1	-2	7.7*	1
OCCNCCSc1ccc(Cl)cc1	2	1	-3	-1	-13	9.3*	0
CCNC1=C(Cl)C(=O)c2ccccc2C1=O	17	15	-5	0	37*	12*	4.0*
O=C(N/N=C/c1ccc([N+](=O)[O-])s1)c1cccc(Br)c1	-6	-2	-6	1	9	8.7*	6.6*
NC(=O)COc1c(-c2ccc(Br)o2)oc2ccccc2c1=O	-17	-6	-3	/	-7	-10	/
c1ccc2[nH]c3cc4ncnc4cc3nc2c1	-52	-7	1	0	-5	18*	15*
COC(=O)C1=C(C)N(Cc2ccccc2C(F)(F)F)C(=NCc2cc(OC)c(OC)c(OC)c2)NC1c1ccc(Cl)cc1 (stereo not drawn)	/	/	/	-1	/	/	/
C[C@H](O)[C@@H]1C(=O)N2CCc3c([nH]c4ccccc34)[C@@H]2C[C@@H]1N(C)Cc1ccc(Cl)cc1	-39	1	/	0	18	7.8*	-1
CCOP(=O)(NC12CC3CC(CC(C3)C1)C2)NC12CC3CC(CC(C3)C1)C2	-4	0	-7	0	9	-1	/
COC(=O)Cn1nnc(N2CCOCC2)n1	2	/	-1	-1	1	8.0*	1
S=c1[nH]nc(Cc2ccccc2)n1Cc1ccco1	5	3	1	-1	11	7.7*	0
CC(CO)NS(=O)(=O)c1cccc(Cl)c1F (stereo not drawn)	2	1	/	0	-1	-4	/
CCN(CC)c1ccc(NC2=C(Cl)C(=O)c3ccccc3C2=O)cc1	-138	14	/	/	2	-3	/
SMILES	MT1-MMP act inh	DAGLB inhibitor	beta cell repl	MsrA inh	SKN-1 block	MsrA act	MsrA act confirm
Cc1cc[n+](-c2[nH]c(=O)sc2/C=N/NC([S-])=Nc2ccccc2)cc1	-59	-3	0	4	-18	-12	/
N#C/C(=C(/O)CCCl)c1ccccn1	1	1	-3	1	5	-3	/
COC(=O)c1cc2c(c3c4cc(OC)ccc4n(S(=O)(=O)c4cccc(C)c4)c13)C(=O)N(Cc1ccccc1OC)C2	/	/	/	1	/	/	/
CCN(CC)S(=O)(=O)c1ccc(NC(=O)CNC2CCCCC2)cc1	-2	-4	-4	-1	-7	8.4*	-1
Cc1ccc(C(=O)OCC(=O)NC2CCCCC2)cc1S(=O)(=O)N1CCCCC1	4	0	5	0	12	8.4*	-2
Cc1ccc(C(=O)N/N=C/c2ccc([N+](=O)[O-])s2)cc1	3	0	-6	3	9	-2	/
CCc1ccc(N2C(=O)Nc3ccccc3C2(O)C(=O)N2CCN(c3ccccn3)CC2)cc1 (stereo not drawn)	4	0	-5	0	3	-2	/
O=C(Nc1cccc(C(=O)O)c1)Nc1cccc2ccccc12	-1	0	0	0	3	8.3*	-1
COc1ccc(CN(C(=O)c2ccco2)c2ccc(C)cc2)cc1OC	-3	1	-2	1	-13	7.9*	-2
CN(C)c1cccc(C(=O)Nc2ccc(S(=O)(=O)Nc3nccs3)cc2)c1	1	3	-2	-1	3	-4	/
C/C(N)=C(/C#N)C(=O)COC(=O)c1ccccc1C(=O)c1ccc(C)cc1	3	-1	-1	1	5	8.6*	1
Cc1cc(C#N)c(C)n1-c1cc(C(F)(F)F)ccc1N1CCOCC1	-8	-2	-3	-1	10	8.6*	0
C=CCn1c(C)cc(C(=O)CSc2nnc(-c3cccc(S(=O)(=O)N(CC)CC)c3)o2)c1C	-5	-5	0	2	8	-5	/
Cc1cc(N(C(=O)c2ccco2)C(C(=O)NC2CCCCC2)c2ccccc2)ccc1-n1cnnn1 (stereo not drawn)	6	0	-2	0	15	-3	/
Cc1csc(N(C(=O)c2cccc(S(=O)(=O)N3CCCC3)c2)c2ccccc2)n1	-3	-4	-1	0	1	15*	-3
CSc1oc(-c2ccccc2)nc1S(=O)(=O)c1ccc(C)cc1	-5	-6	-2	3	-5	8.0*	-1
COc1ccc(C(=O)NCC2CCCO2)cc1 (stereo not drawn)	-2	1	0	-1	1	-7	/
Cc1nnc(SCCC#N)n(CCC#N)c1=O	1	-3	-4	0	11	9.2*	-2
CCOc1cccc2sc(N(CCN(C)C)C(=O)c3cc4ccccc4cc3OC)nc12	-3	1	-8	-1	-7	-8	/
CCc1cc2c(=O)n(CCC(C)C)c(=S)[nH]c2s1	6	2	-6	1	12	15*	-1
